Data as given in ChEMBL document CHEMBL1124929, “Indolo[2,1-a]isoquinolines. Syntheses, steroid hormone receptor binding affinities, and cytostatic activity” (1990).

Tests used:
[1] = target: T1, Estrogen receptor (Mus musculus) (UniProt O08537+P19785); assay: Inhibition of 0.4 ug estrone-stimulated uterine growth in mice at 250 ug subcutaneous dose; type: functional
In short: (§1)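 Immature 20-day-old female NMRI mice received sc injections on three consecutive days. Each injection held 0.4 µg estrone plus the compound in PEG/saline 1:1. […] Significance was tested by Mann-Whitney U test.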

[2] = target: T1, Estrogen receptor (Mus musculus); assay: Estrogenic activity in uterotrophic assay in immature mice at 2 ug subcutaneous dose; type: functional
In short: (§2)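 Immature female NMRI mice, 20 days old, in groups of 6-10, were dosed sc once daily for three consecutive days. Compounds were given in PEG/0.9% saline 1:1; vehicle controls were included. Animals were killed 24 h after the last dose. Uteri were fixed in Bouin solution and the effect was taken as uterine dry weight (mg)/body weight (g) ×100, given as mean ± SD.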

[3] = target: T2, Androgen receptor (Mus musculus) (UniProt P19091); assay: Inhibition of seminal vesicle weight in intact mice at 100 ug
T2 sequence (whole entry): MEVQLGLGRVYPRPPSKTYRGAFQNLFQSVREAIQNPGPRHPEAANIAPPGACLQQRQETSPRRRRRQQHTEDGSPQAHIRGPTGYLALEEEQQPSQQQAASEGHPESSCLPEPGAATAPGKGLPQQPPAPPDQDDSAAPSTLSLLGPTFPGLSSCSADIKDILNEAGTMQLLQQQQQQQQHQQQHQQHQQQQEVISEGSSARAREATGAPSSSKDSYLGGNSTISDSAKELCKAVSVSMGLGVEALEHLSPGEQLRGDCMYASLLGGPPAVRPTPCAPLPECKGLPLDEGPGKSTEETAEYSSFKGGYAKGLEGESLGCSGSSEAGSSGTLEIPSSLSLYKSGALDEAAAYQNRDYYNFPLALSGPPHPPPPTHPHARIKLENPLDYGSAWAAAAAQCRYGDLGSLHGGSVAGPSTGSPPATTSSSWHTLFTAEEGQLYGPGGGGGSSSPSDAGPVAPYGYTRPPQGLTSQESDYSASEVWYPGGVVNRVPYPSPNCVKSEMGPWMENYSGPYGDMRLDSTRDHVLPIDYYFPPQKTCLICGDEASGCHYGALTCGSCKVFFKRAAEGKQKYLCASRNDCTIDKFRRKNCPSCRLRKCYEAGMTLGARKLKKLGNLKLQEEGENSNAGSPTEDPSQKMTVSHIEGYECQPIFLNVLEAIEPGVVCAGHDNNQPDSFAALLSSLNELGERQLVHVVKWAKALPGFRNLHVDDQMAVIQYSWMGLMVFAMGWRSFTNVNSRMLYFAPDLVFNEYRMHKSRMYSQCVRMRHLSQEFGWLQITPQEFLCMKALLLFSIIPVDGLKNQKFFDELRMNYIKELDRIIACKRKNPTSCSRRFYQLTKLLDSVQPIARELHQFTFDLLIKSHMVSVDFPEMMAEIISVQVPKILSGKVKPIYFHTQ

[4] = tested on: MCF7; assay: Effect on [3H]thymidine incorporation into MCF-7 human breast cancer cells at 1x10E-5 M; type: functional
In short: (§3)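 Cells were seeded at ~2 × 10⁴ per well, treated from the next day in 0.1% DMSO, with DMSO controls. MCF-7 cells were held in charcoal-stripped NCS for 2 weeks, treated for 5 days and re-dosed on day 4. MDA-MB 231 cells were grown in McCoy 5a/10% NCS and treated for 2 days. At the end, 1 µCi [³H]thymidine per well was added for 2 h. Result is % T/C, mean of three experiments × six dishes.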

[5] = tested on: MCF7; assay: Effect on [3H]thymidine incorporation into MCF-7 human breast cancer cells at 1x10E-7M; type: functional; in short: as §3
[6] = target: T1, Estrogen receptor (Mus musculus); assay: Inhibition of 0.4 ug estrone-stimulated uterine growth in mice at 125 ug subcutaneous dose; p<0.01; type: functional; in short: as §1
[7] = target: T2, Androgen receptor (Mus musculus); assay: Relative effect on seminal vesicle weight in adult and castrated mice at 1000 ug dose; type: functional, tissue-based
In short: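 Adult male mice, 23–25 g, six per group, were used intact or castrated via the scrotal route under ether 5 days before the test. Castrates received 0.3 mg testosterone propionate daily. Compounds were injected daily in olive oil for nine days. Seminal vesicles were taken 24 h later, fixed in Bouin solution, dried overnight at 100 °C and weighed. Result is organ mg/body g ×100; % inhibition = [1 − treated/control] × 100.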

[8] = tested on: MCF7; assay: Effect on hormone-dependent MCF-7 human breast cancer cell proliferation at 1x10E-5 M; type: functional
In short: (§4)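 Cells were plated at about 2 × 10⁴ per well in six-well dishes. MCF-7 cells were grown in modified improved MEM with 5% NCS, switched to charcoal-treated NCS two weeks before the test, and exposed for 5 days with a re-dose on day 4. MDA-MB 231 cells were grown in McCoy 5a with 10% NCS and exposed for 2 days. Compounds were given 1 day after plating in 0.1% DMSO, with DMSO-matched controls. Read-out was cell number as % T/C, mean of three experiments with six dishes.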

[9] = tested on: MCF7; assay: Effect on [3H]thymidine incorporation into MCF-7 human breast cancer cells at 5x10E-6M; type: functional; in short: as §3
[10] = target: T3, Androgen Receptor (Bos taurus) (UniProt Q5EM59); assay: Relative binding affinity(RBA) for 50% displacement of [3H]mibolerone from Androgen receptor compared to testorone
T3 sequence (whole entry): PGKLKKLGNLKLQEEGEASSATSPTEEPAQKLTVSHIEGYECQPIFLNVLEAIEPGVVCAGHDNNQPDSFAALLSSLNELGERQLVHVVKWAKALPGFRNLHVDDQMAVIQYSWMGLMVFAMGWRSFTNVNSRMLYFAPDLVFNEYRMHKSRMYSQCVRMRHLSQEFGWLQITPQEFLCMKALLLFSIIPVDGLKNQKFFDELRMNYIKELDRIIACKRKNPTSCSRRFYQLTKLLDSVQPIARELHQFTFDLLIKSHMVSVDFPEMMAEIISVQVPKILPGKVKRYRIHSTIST
In short: (§5)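 Receptor source was calf uterine cytosol (105000g supernatant, 3 mg/mL protein in assay). Buffers were Tris/EDTA pH 7.4, with NaN₃ for ER, molybdate/glycerol for AR, and sucrose for PR. Tracers were 1 nM [³H]estradiol, [³H]mibolerone or [³H]Org 2058. Incubation was at 0–4 °C for 16 h (ER) or 2 h (AR, PR), with 4–6 competitor concentrations. Nonspecific binding used 2 µM of the unlabeled hormone. Separation was by dextran-coated charcoal. RBA is the ratio of IC50 values for hormone and compound ×100, mean of two triplicate experiments.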

[11] = tested on: MDA-MB-231; assay: Effect on [3H]thymidine incorporation into MDA-MB 231 human breast cancer cells at 5x10E-6M; type: functional; in short: as §3
[12] = tested on: MDA-MB-231; assay: Cytostatic effect on hormone-independent MDA-MB 231 human breast cancer cell proliferation at5x10E-6M; type: functional; in short: as §4
[13] = target: T1, Estrogen receptor (Mus musculus); assay: Estrogenic activity in uterotrophic assay in immature mice at 250 ug subcutaneous dose; type: functional; in short: as §2
[14] = target: T1, Estrogen receptor (Mus musculus); assay: Estrogenic activity in uterotrophic assay in immature mice at 50.0 ug subcutaneous dose; type: functional; in short: as §2
[15] = tested on: MDA-MB-231; assay: Effect on [3H]-thymidine incorporation into MDA-MB 231 human breast cancer cells at 1x10E-6M; type: functional; in short: as §3
[16] = species on record: Bos taurus; assay: Relative binding affinity(RBA) as ratio of progesterone and compound required to displace [3H]-org 2058 binding to Progesterone receptor by 50%; in short: as §5

T1 sequence (O08537 whole entry, looked up): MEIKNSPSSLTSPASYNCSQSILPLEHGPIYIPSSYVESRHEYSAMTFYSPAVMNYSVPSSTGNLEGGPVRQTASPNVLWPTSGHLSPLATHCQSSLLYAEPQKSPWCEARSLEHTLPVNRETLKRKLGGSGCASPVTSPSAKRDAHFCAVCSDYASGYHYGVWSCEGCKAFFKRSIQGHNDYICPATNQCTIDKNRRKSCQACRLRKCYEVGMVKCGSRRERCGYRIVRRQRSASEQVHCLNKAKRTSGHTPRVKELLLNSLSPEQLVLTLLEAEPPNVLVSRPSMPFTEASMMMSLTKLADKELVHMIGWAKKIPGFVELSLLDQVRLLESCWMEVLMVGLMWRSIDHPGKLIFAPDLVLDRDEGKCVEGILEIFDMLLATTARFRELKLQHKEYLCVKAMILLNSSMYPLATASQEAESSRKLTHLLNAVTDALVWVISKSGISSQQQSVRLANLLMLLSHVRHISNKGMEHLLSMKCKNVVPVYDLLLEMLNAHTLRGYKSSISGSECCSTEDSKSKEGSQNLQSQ
T1 sequence (P19785 whole entry, looked up): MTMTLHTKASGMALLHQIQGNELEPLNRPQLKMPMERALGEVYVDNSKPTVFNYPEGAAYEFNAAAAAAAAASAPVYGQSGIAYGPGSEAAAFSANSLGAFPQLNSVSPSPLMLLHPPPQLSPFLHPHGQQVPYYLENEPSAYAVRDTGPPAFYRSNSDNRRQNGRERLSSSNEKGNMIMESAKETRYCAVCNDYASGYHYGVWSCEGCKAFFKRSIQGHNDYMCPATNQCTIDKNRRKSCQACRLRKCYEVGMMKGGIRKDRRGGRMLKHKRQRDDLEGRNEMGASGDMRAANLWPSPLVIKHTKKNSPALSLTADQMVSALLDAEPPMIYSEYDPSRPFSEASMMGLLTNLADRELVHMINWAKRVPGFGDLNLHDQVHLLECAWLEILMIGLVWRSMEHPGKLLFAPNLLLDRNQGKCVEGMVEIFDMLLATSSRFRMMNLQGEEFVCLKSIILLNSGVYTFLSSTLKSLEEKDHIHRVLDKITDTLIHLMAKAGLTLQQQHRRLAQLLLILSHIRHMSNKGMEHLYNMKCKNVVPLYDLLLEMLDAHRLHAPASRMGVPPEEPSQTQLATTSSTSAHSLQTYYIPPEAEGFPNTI

CCC1Cc2cc(OC(C)=O)ccc2-c2cc3cc(OC(C)=O)ccc3n21 (stereo unspecified)
inhibition [1]: 34.1%
Effect [2]: 18.5
inhibition [3]: 67%
T/C [4]: 2%
T/C [5]: 63%
inhibition [6]: 42%
Relative seminal vesicle weight [7]: 38.3
T/C [8]: 8%
T/C [9]: 4%
RBA [10]: 0.23
T/C [11]: 4%
T/C [12]: 4%
Effect [13]: 42.6
Effect [14]: 45.7
T/C [15]: 45%
RBA [16]: 0.13
